In ChEMBL document CHEMBL1145495, “Polyamine effects on antibiotic susceptibility in bacteria” (2007) one finds Activity and MIC data, which are given here for four molecules.

The subject of test [1] is Staphylococcus aureus. Put plainly: Antibacterial activity against Staphylococcus aureus ATCC 3556 at upto 16 mM after 14 to 16 hrs by broth dilution method. It is filed as functional, organism-based.
The test system of test [2] is Staphylococcus aureus. Put plainly: Antibacterial activity against Staphylococcus aureus N315 at upto 16 mM after 14 to 16 hrs by broth dilution method. It is filed as functional, organism-based. (Broth dilution looks for growth in wells or tubes with falling amounts of substance.)
The test system of test [3] is Staphylococcus aureus. The test can be described thus: Antibacterial activity against Staphylococcus aureus Mu50 at upto 16 mM after 14 to 16 hrs by broth dilution method. It is filed as functional, organism-based.
The subject of test [4] is Escherichia coli. Put plainly: Antibacterial activity against Escherichia coli C921-61 at upto 16 mM after 14 to 16 hrs by broth dilution method. The class given is functional, organism-based.
Test [5] relates to Salmonella typhimurium. The test can be described thus: Antibacterial activity against Salmonella enterica serovar Typhimurium LT2 at upto 16 mM after 14 to 16 hrs by broth dilution method. It is filed as functional, organism-based. As to conditions: Salmonella enterica subsp. enterica serovar Typhimurium.
In test [6] the test system is Escherichia coli. The test can be described thus: Antibacterial activity against Escherichia coli K12 at upto 16 mM after 14 to 16 hrs by broth dilution method. It is filed as functional, organism-based.
Test [7] relates to Escherichia coli. The test can be described thus: Antibacterial activity against Escherichia coli K10 at upto 16 mM after 14 to 16 hrs by broth dilution method. The class given is functional, organism-based.
Test [8] has as its system Pseudomonas aeruginosa. Put plainly: Antibacterial activity against Pseudomonas aeruginosa M37310 after 14 to 16 hrs by broth dilution method. It is filed as functional.
Test [9] has as its system Pseudomonas aeruginosa. The test can be described thus: Antibacterial activity against Pseudomonas aeruginosa T5177 after 14 to 16 hrs by broth dilution method. It is filed as functional. Summed up:
(§1)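 CLSI broth dilution in cation-adjusted Mueller-Hinton broth with serial twofold dilutions, with or without spermine or spermidine added. Overnight cultures were diluted in saline to OD600 0.1–0.12, and about 10^5 CFU were inoculated. Incubation was 14–16 h at 37°C. MIC was confirmed in three independent experiments. E. coli acrA mutants were tested with 1 mM spermine; P. aeruginosa isolates with 1 mM spermine or 20 mM spermidine.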

In test [10] the test system is Pseudomonas aeruginosa. The test can be described thus: Antibacterial activity against streptomycin-resistant Pseudomonas aeruginosa DK100 after 14 to 16 hrs by broth dilution method. It is filed as functional. Summed up:
as §1

The test system of test [11] is Escherichia coli. Put plainly: Antibacterial activity against Escherichia coli N43 acrA mutant assessed as inhibition of AcrAB efflux pump after 14 to 16 hrs by broth dilution method. It is filed as functional. The method, boiled down:
as §1

Test [12] relates to Pseudomonas aeruginosa. The test can be described thus: Antibacterial activity against Pseudomonas aeruginosa DK101 containing pAU48 expressing oprD after 14 to 16 hrs by broth dilution method. The class given is functional.
Test [13] deals with Escherichia coli. The test can be described thus: Antibacterial activity against Escherichia coli K12 after 14 to 16 hrs by broth dilution method. The class given is functional.
The test system of test [14] is Pseudomonas aeruginosa. The test can be described thus: Antibacterial activity against Pseudomonas aeruginosa H4563 after 14 to 16 hrs by broth dilution method. It is filed as functional.
The test system of test [15] is Pseudomonas aeruginosa. The test can be described thus: Antibacterial activity against Pseudomonas aeruginosa M38100A after 14 to 16 hrs by broth dilution method. The class given is functional.
Test [16] deals with Pseudomonas aeruginosa. The test can be described thus: Antibacterial activity against Pseudomonas aeruginosa PAO1 assessed as inhibition of bacterial population at 64 ug/ml after 48 hrs. It is filed as functional, organism-based. Summed up:
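Population analysis: overnight 37°C cultures adjusted to 1 x 10^8 to 5 x 10^8 CFU/ml, diluted, 100 µl spread on LB plates with twofold serial dilutions of antibiotic with or without 1 mM spermine, plus LB alone; colonies counted after 48 h at 37°C; triplicate experiments.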

Test [17] has as its system Escherichia coli. Put plainly: Antibacterial activity against Escherichia coli W4573 assessed as inhibition of AcrAB efflux pump after 14 to 16 hrs by broth dilution method. The class given is functional.
The subject of test [18] is Escherichia coli. The test can be described thus: Antibacterial activity against Escherichia coli N818 delta acrA mutant assessed as inhibition of AcrAB efflux pump after 14 to 16 hrs by broth dilution method. The class given is functional. The method, boiled down:
as §1

In test [19] the test system is Staphylococcus aureus. Put plainly: Antibacterial activity against Staphylococcus aureus ATCC 3556 after 14 to 16 hrs by broth dilution method. The class given is functional.
Test [20] deals with Pseudomonas aeruginosa. The test can be described thus: Antibacterial activity against Pseudomonas aeruginosa T15464 after 14 to 16 hrs by broth dilution method. The class given is functional. Summed up:
as §1

Test [21] has as its system Salmonella typhimurium. Put plainly: Antibacterial activity against Salmonella enterica serovar Typhimurium LT2 after 14 to 16 hrs by broth dilution method. It is filed as functional, Salmonella enterica subsp. enterica serovar Typhimurium.
Test [22] relates to Pseudomonas aeruginosa. The test can be described thus: Antibacterial activity against Pseudomonas aeruginosa F4980 after 14 to 16 hrs by broth dilution method. It is filed as functional. The method, boiled down: as §1
Test [23] has as its system Escherichia coli. Put plainly: Antibacterial activity against Escherichia coli C921-61 after 14 to 16 hrs by broth dilution method. The class given is functional.
Test [24] has as its system Staphylococcus aureus. Put plainly: Antibacterial activity against Staphylococcus aureus Mu50 after 14 to 16 hrs by broth dilution method. The class given is functional.
Test [25] deals with Escherichia coli. The test can be described thus: Antibacterial activity against Escherichia coli K10 after 14 to 16 hrs by broth dilution method. The class given is functional.
Test [26] concerns Staphylococcus aureus. Put plainly: Antibacterial activity against Staphylococcus aureus N315 after 14 to 16 hrs by broth dilution method. It is filed as functional. Summed up: as §1
In test [27] the test system is Pseudomonas aeruginosa. Put plainly: Antibacterial activity against Pseudomonas aeruginosa M22152 after 14 to 16 hrs by broth dilution method. The class given is functional. The method, boiled down: as §1
For test [28], the system named is Pseudomonas aeruginosa. Put plainly: Antibacterial activity against Pseudomonas aeruginosa T2095 after 14 to 16 hrs by broth dilution method. It is filed as functional.
Test [29] has as its system Pseudomonas aeruginosa. Put plainly: Antibacterial activity against Pseudomonas aeruginosa F66336 after 14 to 16 hrs by broth dilution method. It is filed as functional.
The test system of test [30] is Pseudomonas aeruginosa. The test can be described thus: Antibacterial activity against Pseudomonas aeruginosa PAO1 after 14 to 16 hrs by broth dilution method. It is filed as functional.
The subject of test [31] is Pseudomonas aeruginosa. The test can be described thus: Antibacterial activity against Pseudomonas aeruginosa T6268 after 14 to 16 hrs by broth dilution method. It is filed as functional.
For test [32], the system named is Pseudomonas aeruginosa. The test can be described thus: Antibacterial activity against Pseudomonas aeruginosa M38100B after 14 to 16 hrs by broth dilution method. The class given is functional.
The test system of test [33] is Pseudomonas aeruginosa. Put plainly: Antibacterial activity against streptomycin and gentamycin-resistant Pseudomonas aeruginosa DK101 containing oprD mutant after 14 to 16 hrs by broth dilution method. It is filed as functional. The method, boiled down: as §1
In test [34] the test system is Staphylococcus aureus. The test can be described thus: Antibacterial activity against Staphylococcus aureus Mu50 at 20 ug/ml after 12 hrs by time kill assay. The class given is functional, organism-based. Summed up: (§2)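 Time-kill: overnight MH broth cultures were diluted in saline to OD600 0.08–0.12, and 1 x 10^5 to 5 x 10^5 CFU went into 1 ml MH broth with or without antibiotic and/or 1 mM spermine. Static incubation at 37°C. Timed 100 µl aliquots were plated on LB neat or after 10-fold dilutions, and colonies counted after 18–24 h at 37°C.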

The test system of test [35] is Staphylococcus aureus. The test can be described thus: Antibacterial activity against Staphylococcus aureus Mu50 assessed as inhibition of bacterial population at greater than 512 ug/ml after 48 hrs. The class given is functional, organism-based.
For test [36], the system named is Staphylococcus aureus. Put plainly: Antibacterial activity against Staphylococcus aureus Mu50 assessed as inhibition of bacterial population at 128 ug/ml after 48 hrs. The class given is functional, organism-based.
Test [37] concerns Staphylococcus aureus. Put plainly: Antibacterial activity against Staphylococcus aureus N315 at 20 ug/ml after 12 hrs by time kill assay. It is filed as functional, organism-based. Summed up: as §2

Values after ≈ are worked out from the molar mass of the structure shown. Active and inactive are the calls of the source. No cut-off for these calls is given here.

`NCCCCNCCCN`: the result in the test on Staphylococcus aureus [1], in the test on Staphylococcus aureus [2], in the test on Staphylococcus aureus [3], in the test on Escherichia coli [4], with Salmonella typhimurium [5] and with Escherichia coli [6] was inactive. Besides, in the test with Escherichia coli [7], the result was inactive.
A word on the MIC: it is the lowest concentration found to suppress growth. Regarding `CC1(C)S[C@@H]2[C@H](NC(=O)C(C(=O)O)c3ccccc3)C(=O)N2[C@H]1C(=O)O` (stereo not given in full) [CARBENICILLIN], the MIC against Pseudomonas aeruginosa [8] was 1020 µg/mL (≈ 2710 µM); in the test on Pseudomonas aeruginosa [9] it was greater than 1020 µg/mL; with Pseudomonas aeruginosa [10], 64 µg/mL (≈ 169 µM); in the test on Escherichia coli [11], 4 µg/mL (≈ 10.6 µM); in the test on Pseudomonas aeruginosa [12], 64 µg/mL (≈ 169 µM); against Escherichia coli [13], 16 µg/mL (≈ 42.3 µM). Besides, the MIC was greater than 1020 µg/mL against Pseudomonas aeruginosa [14]; 16 µg/mL (≈ 42.3 µM) in the test with Pseudomonas aeruginosa [15]; 16 µg/mL (≈ 42.3 µM) in the test with Escherichia coli [17]; 2 µg/mL (≈ 5.29 µM) in the test on Escherichia coli [18]; 1 µg/mL (≈ 2.64 µM) in the test on Staphylococcus aureus [19]; greater than 1020 µg/mL in the test with Pseudomonas aeruginosa [20]. The MIC with Salmonella typhimurium [21] was 8 µg/mL (≈ 21.1 µM); in the test on Pseudomonas aeruginosa [22], 256 µg/mL (≈ 677 µM); in the test on Escherichia coli [23], 16 µg/mL (≈ 42.3 µM); with Staphylococcus aureus [24], no less than 512 µg/mL; in the test with Escherichia coli [25], 32 µg/mL (≈ 84.6 µM); in the test on Staphylococcus aureus [26] it was 32 µg/mL (≈ 84.6 µM). The MIC against Pseudomonas aeruginosa [27] was greater than 1020 µg/mL; in the test with Pseudomonas aeruginosa [28], 256 µg/mL (≈ 677 µM); with Pseudomonas aeruginosa [29] it was 256 µg/mL (≈ 677 µM); with Pseudomonas aeruginosa [30], 64 µg/mL (≈ 169 µM); against Pseudomonas aeruginosa [31], 16 µg/mL (≈ 42.3 µM); against Pseudomonas aeruginosa [32], 1020 µg/mL (≈ 2710 µM). The MIC with Pseudomonas aeruginosa [33] is 64 µg/mL (≈ 169 µM). The result with Pseudomonas aeruginosa [16] was Active.
Regarding `Cc1onc(-c2ccccc2)c1C(=O)N[C@@H]1C(=O)N2[C@@H]1SC(C)(C)[C@@H]2C(=O)O` [OXACILLIN], the outcome in the test with Staphylococcus aureus [34], in the test on Staphylococcus aureus [36] and with Staphylococcus aureus [37] was inactive. Further, the MIC against Escherichia coli [13] was 512 µg/mL (≈ 1280 µM); in the test on Staphylococcus aureus [19] it was 0.12 µg/mL (≈ 0.299 µM); in the test on Salmonella typhimurium [21], 256 µg/mL (≈ 638 µM); against Escherichia coli [23] it was 512 µg/mL (≈ 1280 µM); against Staphylococcus aureus [24] it was 512 µg/mL (≈ 1280 µM); against Staphylococcus aureus [26] it was 16 µg/mL (≈ 39.9 µM). For the same molecule, in the test with Staphylococcus aureus [35], the result was Active.
POLYMYXIN B: the MIC against Pseudomonas aeruginosa [8] was determined as 0.125 µg/mL; in the test on Pseudomonas aeruginosa [9] it was 0.5 µg/mL; in the test on Pseudomonas aeruginosa [10], 0.5 µg/mL; in the test with Pseudomonas aeruginosa [12], 0.5 µg/mL; against Escherichia coli [13], 0.25 µg/mL; against Pseudomonas aeruginosa [14], 0.125 µg/mL. Besides, the MIC was less than 0.06 µg/mL against Pseudomonas aeruginosa [15]; 64 µg/mL with Staphylococcus aureus [19]; 0.5 µg/mL against Pseudomonas aeruginosa [20]; 0.5 µg/mL with Salmonella typhimurium [21] (Salmonella enterica subsp. enterica serovar Typhimurium); 0.25 µg/mL in the test with Pseudomonas aeruginosa [22]; 0.5 µg/mL in the test on Escherichia coli [23]. For the same molecule, the MIC was 128 µg/mL in the test on Staphylococcus aureus [24]; 0.5 µg/mL with Escherichia coli [25]; 64 µg/mL in the test with Staphylococcus aureus [26]; 0.5 µg/mL against Pseudomonas aeruginosa [27]; 0.125 µg/mL with Pseudomonas aeruginosa [28]; 0.125 µg/mL against Pseudomonas aeruginosa [29]. The MIC with Pseudomonas aeruginosa [30] was determined as 1 µg/mL; against Pseudomonas aeruginosa [31], 1 µg/mL; with Pseudomonas aeruginosa [32], 16 µg/mL; with Pseudomonas aeruginosa [33] it was 0.5 µg/mL.
